High-throughput results deposited in PubChem by Johns Hopkins Ion Channel Center.
Most compounds without a hit are left out; they make up all but 3.5% or so of the library.
MrgX1 agonist: agonists of human MrgX1 receptor; Q96LB2; MrgX1-HEK293 cells, Fluo-4 calcium fluorescence, agonist mode; hits give high values; B-score at 10 µM; 0.44% of 310,000 active;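 active = calcium response B-score plate-corrected fluorescence ratio at least 3 library SD, with starting fluorescence B-score inside 5 SD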
Target sequence (Q96LB2 whole entry, looked up): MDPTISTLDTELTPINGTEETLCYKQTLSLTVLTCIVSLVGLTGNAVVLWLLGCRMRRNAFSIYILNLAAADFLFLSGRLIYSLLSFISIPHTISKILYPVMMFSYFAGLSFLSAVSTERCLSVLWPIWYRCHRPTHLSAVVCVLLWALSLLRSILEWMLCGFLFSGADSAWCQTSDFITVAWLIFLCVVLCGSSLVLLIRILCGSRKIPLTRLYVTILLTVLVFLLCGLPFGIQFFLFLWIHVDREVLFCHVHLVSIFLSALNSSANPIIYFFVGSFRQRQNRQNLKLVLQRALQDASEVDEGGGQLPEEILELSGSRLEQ
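Assay system: MrgX1-expressing HEK293 cells / Amount: fifteen thousand cells per well / Doses: test compound in the initial addition of three / Timing: cells plated overnight, dye loaded 0.5 h 37 °C, 0.5 h room temperature / Technique: kinetic calcium dye fluorescence, Fluo-4 NW / Control set: positive and negative controls per plate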
RGS4 inh: human RGS4 inhibition; HEK293 M3R/RGS4 inducible, Fluo-4 calcium flux; hits give high values; triggered by carbachol at its EC20; B-score at 10 µM; 0.45% of 310,000 active; AID 463165;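 active = B-score, a plate-corrected calcium signal, over three deviations above library mean, with baseline fluorescence within five deviations of library mean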;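 note: RGS4 expression induced by doxycycline in cells with stable M3 receptor; B-score is computed from the integrated fluorescence ratio over baseline after carbachol; higher B-score means a larger calcium signal and so more RGS4 inhibition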
Target sequence (P49798 whole entry, looked up): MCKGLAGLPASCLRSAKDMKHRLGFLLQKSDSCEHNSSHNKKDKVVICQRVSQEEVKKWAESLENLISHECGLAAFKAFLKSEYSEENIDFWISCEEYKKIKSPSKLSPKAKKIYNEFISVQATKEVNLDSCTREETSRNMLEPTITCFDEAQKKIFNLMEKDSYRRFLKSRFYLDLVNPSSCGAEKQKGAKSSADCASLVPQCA
MrgX1 antagonist: antagonists of human MrgX1 receptor; Q96LB2; MRGX1-HEK293 calcium flux, Fluo-4, BAM8-22 antagonism; hits give low values; B-score at 10 µM; 1.3% of 310,000 active;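 active = calcium-response B-score plate-corrected more than 3 library SD below zero, starting fluorescence within 5 deviations, no agonist response on first addition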;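 note: peak minus trough fluorescence over baseline after final BAM8-22 challenge near maximal dose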
RGS4 pot: potentiators or activators of RGS4 | B-score at 10 µM | HEK293 M3R/inducible RGS4, carbachol calcium flux Fluo4; hits give low values | 0.92% of 310,000 active | AID 463111;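 active = B-score of the integrated calcium signal more than 4 SD below the library mean, with starting fluorescence not abnormally high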;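 note: negative B-score means reduced calcium response which marks RGS4 activation or potentiation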
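Detection: kinetic calcium fluorescence imaging with Fluo4-AM dye, 2 µM / Material: HEK293 cells with stable M3R and inducible RGS4 / Schedule: recording 10 s baseline at 1 Hz, 100 s post-agonist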
MrgX1 PAM: allosterically activates human MrgX1 receptor signaling | Q96LB2 | MrgX1-HEK293, Fluo-4 calcium flux, FDSS; hits give high values | B-score at 10 µM | 0.63% of 310,000 active;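 active = plate-corrected calcium response at least 3 library SD above typical, normal starting fluorescence, not activating the receptor alone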;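 note: compound read alongside a low EC10 to EC30 dose of BAM8-22 agonist; peak minus trough fluorescence over baseline measured at the second addition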
MrgX1 ag reconf: reconfirmed activator of human MrgX1 receptor signaling; MrgX1-HEK293, Fluo-4 calcium fluorescence, FDSS; 78% of 600 active; shares compounds with MrgX1 agonist; AID 602412; activation, % at 10 µM;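 active = calcium signal rise, corrected for plate position, at least 3 library SD high, with starting brightness within 5 such deviations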
HEK293 Ca flux: counter-screen for MrgX1 antagonists: effect in parental HEK293 cells | Fluo-4 calcium fluorescence, FDSS | 2% of 4,000 active | fluorescence ratio F(max-min)/F0 at 10 µM | shares compounds with MrgX1 antagonist;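 active = duplicate-averaged calcium fluorescence ratio at least three times the standard deviation of buffer wells, a nonspecific response in parental cells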
HEK293 Ca counter: MrgX1 allosteric activator counter-screen hit in parental HEK293 cells | shares compounds with MrgX1 antagonist | fluorescence ratio F(max-min)/F0 at 10 µM | parental HEK293 calcium flux, Fluo-4 fluorescence ratio; hits give high values | 0.4% of 4,000 active | AID 624114;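 active = calcium fluorescence ratio, averaged over duplicates, at least 3 SD of the buffer-well ratio, meaning a nonspecific response in receptor-free cells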;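 note: untransfected parental HEK293 lacking MrgX1 used as counterscreen for MrgX1 allosteric activators; fluorescence change taken during the second addition on a kinetic imager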
HEK293 Ca cntr2: activity in parental HEK293 cells lacking MrgX1 receptor; shares compounds with MrgX1 antagonist; Fluo-4 calcium fluorescence (FDSS); hits give high values; fluorescence ratio F(max-min)/F0 at 10 µM; 8.7% of 4,000 active; AID 624115;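 active = calcium fluorescence ratio at least three times the spread of buffer wells, meaning a non-specific response in parental cells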
The depositor's hits bear a star.

For CCOc1ccc(N=C2NC(=O)S/C2=C\c2ccc(N(C)C)cc2)cc1 the results were MrgX1 agonist 27*, RGS4 inh inactive, MrgX1 antagonist inactive, RGS4 pot inactive, MrgX1 PAM inactive, MrgX1 ag reconf 261%*, HEK293 Ca flux 0.25*, HEK293 Ca counter inactive and HEK293 Ca cntr2 59*.
`CC(=O)C1=C(O)C(=O)N(c2ccccn2)C1c1ccccc1[N+](=O)[O-]` (configuration not stated) gave MrgX1 agonist inactive, RGS4 inh inactive, MrgX1 antagonist inactive, RGS4 pot inactive and MrgX1 PAM inactive.
Screening Cc1ccc(C)c(S(=O)(=O)C(C#N)c2nc3ccccc3nc2N2CCCC2)c1 (configuration not stated) returned MrgX1 agonist inactive, RGS4 inh inactive, MrgX1 antagonist inactive, RGS4 pot inactive and MrgX1 PAM inactive.
Screening CCN1CCN(Cc2ccc(NC(=O)c3cc(NC(=O)C(=O)c4c[nH]c5ccccc45)cc(OC)c3)cc2C(F)(F)F)CC1 returned MrgX1 agonist inactive, RGS4 inh inactive, MrgX1 antagonist inactive, RGS4 pot inactive and MrgX1 PAM inactive.
Screening c1ccc2c(c1)CNc1ccccc1C2 returned MrgX1 agonist 30*, RGS4 inh inactive, MrgX1 antagonist inactive, RGS4 pot inactive, MrgX1 PAM inactive, MrgX1 ag reconf 224%*, HEK293 Ca flux inactive, HEK293 Ca counter inactive and HEK293 Ca cntr2 inactive.
CCOC(=O)c1ccc(NC(=S)N2CCCC(C(=O)N3CCCC3)C2)cc1 (configuration not stated) was read as MrgX1 agonist inactive, RGS4 inh inactive, MrgX1 antagonist inactive, RGS4 pot inactive and MrgX1 PAM inactive.
For Nc1nc2ccccc2n1CCOc1ccc(F)cc1 the results were MrgX1 agonist 41*, RGS4 inh inactive, MrgX1 antagonist inactive, RGS4 pot inactive, MrgX1 PAM inactive, MrgX1 ag reconf 134%*, HEK293 Ca flux inactive, HEK293 Ca counter inactive and HEK293 Ca cntr2 inactive.
Screening COc1ccc(OCCn2c(N)nc3ccccc32)cc1 returned MrgX1 agonist 30*, RGS4 inh inactive, MrgX1 antagonist inactive, RGS4 pot inactive, MrgX1 PAM inactive, MrgX1 ag reconf 153%*, HEK293 Ca flux inactive, HEK293 Ca counter inactive and HEK293 Ca cntr2 inactive.
For Cc1ccc(C(=O)NC(=S)NNC(=O)c2ccccc2[N+](=O)[O-])cc1 the results were MrgX1 agonist 77*, RGS4 inh inactive, MrgX1 antagonist inactive, RGS4 pot inactive, MrgX1 PAM inactive, MrgX1 ag reconf 413%*, HEK293 Ca flux inactive, HEK293 Ca counter inactive and HEK293 Ca cntr2 78*.
`Cc1ccc(Cl)cc1N(C)C(=O)Cn1ncc2c([nH]c3ccccc32)c1=O` gave MrgX1 agonist inactive, RGS4 inh inactive, MrgX1 antagonist inactive, RGS4 pot inactive and MrgX1 PAM inactive.
Screening Cc1cc2ccc3ccccc3c2cc1CN(C)C returned MrgX1 agonist inactive, RGS4 inh inactive, MrgX1 antagonist inactive, RGS4 pot inactive and MrgX1 PAM inactive.
Screening CCOC(=O)c1ccccc1-c1cn2cc(Cl)ccc2n1 returned MrgX1 agonist 30*, RGS4 inh inactive, MrgX1 antagonist inactive, RGS4 pot inactive, MrgX1 PAM inactive, MrgX1 ag reconf 152%*, HEK293 Ca flux inactive, HEK293 Ca counter inactive and HEK293 Ca cntr2 inactive.
`COc1ccc(C(=O)COC(=O)C(CCSC)NS(=O)(=O)c2ccc(Cl)cc2)cc1` (configuration not stated) gave MrgX1 agonist inactive, RGS4 inh inactive, MrgX1 antagonist inactive, RGS4 pot inactive and MrgX1 PAM inactive.
Cc1cc(C)cc(-n2cccc2/C=C2/C(=N)N3C(=NC2=O)SN=C3S(C)(=O)=O)c1 was read as MrgX1 agonist inactive, RGS4 inh inactive, MrgX1 antagonist inactive, RGS4 pot inactive and MrgX1 PAM inactive.
`CCC1(C)Cc2ccccc2-c2nc(NCCO)n(-c3ccc(C)cc3)c(=O)c21` (configuration not stated) gave MrgX1 agonist 39*, RGS4 inh inactive, MrgX1 antagonist inactive, RGS4 pot inactive, MrgX1 PAM inactive, MrgX1 ag reconf 173%*, HEK293 Ca flux inactive, HEK293 Ca counter inactive and HEK293 Ca cntr2 56*.
`CC1=Nc2ccc(C)c3nc(C)cc(c23)N1c1ccc(C)cc1` gave MrgX1 agonist 38*, RGS4 inh inactive, MrgX1 antagonist inactive, RGS4 pot inactive, MrgX1 PAM inactive, MrgX1 ag reconf 191%*, HEK293 Ca flux inactive, HEK293 Ca counter inactive and HEK293 Ca cntr2 inactive.
Screening CCOC(=O)c1c(-c2ccc(C)o2)csc1N returned MrgX1 agonist inactive, RGS4 inh inactive, MrgX1 antagonist inactive, RGS4 pot inactive and MrgX1 PAM inactive.
`CCC(C)n1c(=N)c(C#N)cc2c(=O)n3ccccc3nc21` (configuration not stated) gave MrgX1 agonist 26*, RGS4 inh inactive, MrgX1 antagonist inactive, RGS4 pot inactive, MrgX1 PAM inactive, MrgX1 ag reconf inactive, HEK293 Ca flux inactive, HEK293 Ca counter inactive and HEK293 Ca cntr2 inactive.
Screening CC(=O)[C@@]1(O)CC[C@H]2[C@@H]3CCC4=CC(=O)CC[C@]4(C)[C@H]3[C@@H](O)C[C@@]21C returned MrgX1 agonist 48*, RGS4 inh inactive, MrgX1 antagonist inactive, RGS4 pot inactive, MrgX1 PAM inactive, MrgX1 ag reconf inactive, HEK293 Ca flux inactive, HEK293 Ca counter inactive and HEK293 Ca cntr2 inactive.
For CCCCCCCN1N=C(C)C(C(=O)c2ccccc2)C1=O (configuration not stated) the results were MrgX1 agonist inactive, RGS4 inh inactive, MrgX1 antagonist inactive, RGS4 pot inactive and MrgX1 PAM inactive.
For COc1ccc(S(=O)(=O)Nc2c(O)ccc3ccccc23)cc1OC the results were MrgX1 agonist 27*, RGS4 inh inactive, MrgX1 antagonist inactive, RGS4 pot inactive, MrgX1 PAM inactive, MrgX1 ag reconf inactive, HEK293 Ca flux inactive, HEK293 Ca counter inactive and HEK293 Ca cntr2 inactive.
